Results from ChEMBL document CHEMBL3808369, “Identification of Cyproheptadine as an Inhibitor of SET Domain Containing Lysine Methyltransferase 7/9 (Set7/9) That Regulates Estrogen-Dependent Transcription” (J Med Chem, 2016).
Active and inactive are the calls of the source. The calls are words filed in the database; no cut-off is given here.

Assays:
[1] = target: T1, Histone-lysine N-methyltransferase SETD7 (Homo sapiens) (UniProt Q8WTS6); assay: Inhibition of Set7/9 in human MCF7 cells assessed as suppression of beta-estradiol-induced pS2 mRNA expression at 14 to 43 uM preincubated for 24 hrs followed by beta-estradiol addition measured after 24 hrs by RT-PCR analysis
T1 sequence (whole entry): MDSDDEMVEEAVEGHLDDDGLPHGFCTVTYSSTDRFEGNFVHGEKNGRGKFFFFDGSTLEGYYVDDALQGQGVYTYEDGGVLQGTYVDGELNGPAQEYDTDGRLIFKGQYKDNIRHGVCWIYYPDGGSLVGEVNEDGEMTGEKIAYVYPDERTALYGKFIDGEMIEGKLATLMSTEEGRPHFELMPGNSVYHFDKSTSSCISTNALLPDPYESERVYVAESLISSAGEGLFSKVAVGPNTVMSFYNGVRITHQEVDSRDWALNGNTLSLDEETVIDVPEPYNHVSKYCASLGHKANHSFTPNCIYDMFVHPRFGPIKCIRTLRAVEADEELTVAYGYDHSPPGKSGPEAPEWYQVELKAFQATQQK

[2] = target: T2, Histone-lysine N-methyltransferase EHMT2 (Homo sapiens) (UniProt Q96KQ7); assay: Inhibition of G9a (unknown origin) by ELISA
T2 sequence (whole entry): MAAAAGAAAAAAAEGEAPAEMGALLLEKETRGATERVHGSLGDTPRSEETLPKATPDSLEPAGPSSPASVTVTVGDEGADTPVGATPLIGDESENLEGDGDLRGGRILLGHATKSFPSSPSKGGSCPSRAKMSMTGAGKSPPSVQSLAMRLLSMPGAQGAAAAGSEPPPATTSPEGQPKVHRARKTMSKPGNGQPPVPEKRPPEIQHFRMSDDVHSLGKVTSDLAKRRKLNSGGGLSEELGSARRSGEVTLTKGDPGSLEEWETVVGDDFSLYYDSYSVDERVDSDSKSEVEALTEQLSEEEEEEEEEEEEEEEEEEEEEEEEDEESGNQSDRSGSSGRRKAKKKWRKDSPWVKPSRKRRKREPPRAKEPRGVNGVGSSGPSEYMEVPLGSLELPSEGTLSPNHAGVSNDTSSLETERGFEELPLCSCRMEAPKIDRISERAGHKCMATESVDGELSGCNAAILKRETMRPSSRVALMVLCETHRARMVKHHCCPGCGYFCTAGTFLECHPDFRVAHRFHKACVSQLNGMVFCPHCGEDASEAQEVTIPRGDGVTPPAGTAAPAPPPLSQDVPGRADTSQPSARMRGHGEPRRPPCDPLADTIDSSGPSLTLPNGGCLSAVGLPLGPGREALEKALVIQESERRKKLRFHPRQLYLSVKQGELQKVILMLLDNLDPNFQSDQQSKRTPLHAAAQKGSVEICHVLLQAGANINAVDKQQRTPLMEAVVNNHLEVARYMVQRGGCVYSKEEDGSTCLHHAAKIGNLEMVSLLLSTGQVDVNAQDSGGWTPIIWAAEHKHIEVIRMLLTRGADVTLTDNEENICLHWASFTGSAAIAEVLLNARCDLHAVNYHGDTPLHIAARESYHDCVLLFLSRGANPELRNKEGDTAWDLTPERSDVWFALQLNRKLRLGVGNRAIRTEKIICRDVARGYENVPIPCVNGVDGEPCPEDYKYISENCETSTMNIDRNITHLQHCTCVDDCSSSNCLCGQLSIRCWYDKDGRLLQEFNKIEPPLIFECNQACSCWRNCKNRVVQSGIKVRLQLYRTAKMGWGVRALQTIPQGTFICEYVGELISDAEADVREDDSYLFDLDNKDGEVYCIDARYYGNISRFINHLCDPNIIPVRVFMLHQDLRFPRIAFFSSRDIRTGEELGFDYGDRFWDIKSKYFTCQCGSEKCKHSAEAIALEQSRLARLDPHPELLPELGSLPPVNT

[3] = target: T1, Histone-lysine N-methyltransferase SETD7 (Homo sapiens); assay: Inhibition of Set7/9 in human MCF7 cells assessed as ERalpha destabilization at 43 uM for 36 hrs by immunoblotting analysis in presence of proteasome inhibitor MG132; format: cell-based
Method in brief: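 MCF7 cells treated with or without 43 μM drug for 36 h, then MG132 added for 12 h. Cells lysed by sonication in RIPA buffer with protease inhibitors. ERα read by SDS-PAGE/PVDF immunoblot with chemiluminescent detection.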

[4] = tested on: MCF7; assay: Antitumor activity against Fucci introduced human MCF7 cells xenografted in Balb/c-nu/nu mouse at 20 mg/kg, ip qd administered as single dose; format: functional, organism-based
Method in brief: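 Female Balb/C-nu/nu mice, 7 weeks old, carried mammary Fucci-MCF7 xenografts (about 2 × 10^7 cells) grown to about 100 mm3. A single ip dose of 20 mg/kg in saline with 10% ethanol was given on day 1; a vehicle group ran alongside. Caliper tumor volume (a2b)/2 and body weight were recorded every 3 or 4 days to day 15. Tumor volume relative to day 1; six mice, mean ± SE.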

[5] = target: T1, Histone-lysine N-methyltransferase SETD7 (Homo sapiens); assay: Inhibition of Set7/9 in human MCF7 cells assessed as half life of ERalpha at 43 uM by immunoblotting analysis in presence of cycloheximide (reference value: 15.6 +/- 1.2 hrs); format: cell-based
Method in brief: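 MCF7 cells treated with or without 43 μM drug in the presence of 1 μg/mL cycloheximide for various times. ERα immunoblotted from RIPA lysates and band intensity quantified to derive half-life. Three independent assays.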

[6] = target: T3, N-lysine methyltransferase KMT5A (Homo sapiens) (UniProt Q9NQR1); assay: Inhibition of Set8 (unknown origin) by AlphaELISA
T3 sequence (whole entry): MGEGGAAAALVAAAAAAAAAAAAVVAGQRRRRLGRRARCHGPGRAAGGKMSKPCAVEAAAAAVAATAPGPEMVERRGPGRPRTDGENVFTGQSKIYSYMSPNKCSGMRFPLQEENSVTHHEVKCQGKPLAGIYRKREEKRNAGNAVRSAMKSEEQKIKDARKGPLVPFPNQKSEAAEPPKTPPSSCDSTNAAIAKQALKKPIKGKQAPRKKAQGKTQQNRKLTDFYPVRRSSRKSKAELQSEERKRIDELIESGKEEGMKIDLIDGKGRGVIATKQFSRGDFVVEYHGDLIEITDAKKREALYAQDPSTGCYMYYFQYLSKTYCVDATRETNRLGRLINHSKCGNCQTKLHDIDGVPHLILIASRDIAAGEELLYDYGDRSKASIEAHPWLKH

[7] = target: T4, Histone-lysine N-methyltransferase SETD7 (Homo sapiens, UniProt Q8WTS6); assay: Inhibition of recombinant Set7/9 (unknown origin) expressed in Escherichia coli BL21 (DE3) using Ac-KRSK-MCA peptide/SAM as substrate preincubated for 1 hr followed by substrate addition measured after 15 mins by Dixon plot analysis
T4 sequence (Q8WTS6 whole entry): T1 sequence (whole entry)
Method in brief: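 Fluorogenic HMT kinetics used recombinant His-Set7/9 expressed in E. coli BL21(DE3) (IPTG 0.1 mM, 18 °C, 24 h) and purified on Ni2+ affinity. The methyl acceptor was Ac-KRSK-MCA and the cofactor was SAM. Ki was obtained from a Dixon plot of initial velocity versus inhibitor. Four independent assays, SD.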

- inhibition [1]: Active
- inhibition [2]: Active
- inhibition [3]: inactive
- T1/2 [5]: 10.3 h
- inhibition [6]: Active
- Ki [7]: 15 µM
SMILES: CN1CCC(=C2c3ccccc3C=Cc3ccccc32)CC1 [CYPROHEPTADINE]
- TGI [4]: Active
